Source: publication PMC2903848 (The FEBS journal, 2010)
Values belong to the compound of their own block, whether it stands above or below them.

Columns and labels:
[1] = target: T1, recombinant human GST-PRMT4 (Homo sapiens, UniProt Q86X55); experiment: In vitro methylation of histone 3 by recombinant GST-PRMT4; type: biochemical; conditions: read-out: PRMT4 IC50; recombinant human GST-PRMT4, histone 3 as substrate
T1 sequence (Q86X55 1-608): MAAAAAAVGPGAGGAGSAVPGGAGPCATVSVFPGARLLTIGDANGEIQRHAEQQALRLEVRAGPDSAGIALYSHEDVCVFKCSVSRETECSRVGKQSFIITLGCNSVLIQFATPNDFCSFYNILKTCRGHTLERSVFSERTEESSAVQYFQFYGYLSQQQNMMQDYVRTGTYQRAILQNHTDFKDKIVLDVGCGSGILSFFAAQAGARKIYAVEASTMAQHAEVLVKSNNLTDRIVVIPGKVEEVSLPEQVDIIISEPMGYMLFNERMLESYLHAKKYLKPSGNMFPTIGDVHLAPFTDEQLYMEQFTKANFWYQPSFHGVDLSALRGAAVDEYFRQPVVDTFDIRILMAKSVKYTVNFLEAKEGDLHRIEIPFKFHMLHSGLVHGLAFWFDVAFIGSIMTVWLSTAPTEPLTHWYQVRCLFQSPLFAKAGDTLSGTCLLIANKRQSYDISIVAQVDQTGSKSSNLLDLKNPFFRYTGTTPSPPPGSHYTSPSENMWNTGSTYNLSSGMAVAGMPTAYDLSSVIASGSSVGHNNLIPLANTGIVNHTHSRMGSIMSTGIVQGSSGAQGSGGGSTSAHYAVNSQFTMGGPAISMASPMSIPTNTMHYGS
Procedure, shortened: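 Recombinant human GST-PRMT4 methylated recombinant histone 3 in the presence of [3H]SAM and increasing concentrations of test compound. Methylation was quantified by densitometry, and IC50 was calculated by linear regression. Representative of at least three independent experiments.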

PRMT6 = PRMT6 (Homo sapiens, UniProt Q96LA8); experiment: In vitro methylation of GST-GAR by recombinant GST-PRMT6; type: biochemical; conditions: 30μM compound, GST-GAR substrate
Procedure, shortened: (§1)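 Recombinant GST-PRMT6 or GST-PRMT8 was concentrated on a micron 10 filter and reacted with GST-GAR substrate and [3H]SAM plus 30μM test compound. Reactions were quantified by densitometry. Representative of at least three independent experiments.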

PRMT8 = PRMT8 (Homo sapiens, UniProt Q9NR22); experiment: In vitro methylation of GST-GAR by recombinant GST-PRMT8; type: biochemical; conditions: 30μM compound, GST-GAR substrate
Procedure, shortened: as §1

PRMT5 = PRMT5 (Homo sapiens, UniProt O14744); type: biochemical; conditions: PRMT5 immunoprecipitated from 293T cells, MBP as substrate
Procedure, shortened: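 PRMT5, or an isotype-control IP, was immunoprecipitated from 293 cell extracts and used in in vitro methylation reactions with MBP substrate at the indicated test compound concentrations. Reaction inputs were checked by immunoblotting with PRMT5 antisera. Representative of at least three independent experiments.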

PRMT1 [2] = experiment: HA-PRMT1/FLAG-PRMT1 coimmunoprecipitation; conditions: 100μM during coimmunoprecipitation
Procedure, shortened: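 HA-PRMT1 and FLAG-PRMT1 were expressed in separately transfected 293T cells. Equal volumes of the two lysates were mixed and incubated with DMSO or test compound (100μM) during the anti-HA agarose immunoprecipitation. Blots were probed with anti-FLAG. As a specificity control, IPs from vector-only cells were incubated with FLAG-NIP45 lysates.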

Th1 cells = experiment: Th1 cell IFNγ production by ELISA; type: cell-based, mice; conditions: 100μM
Procedure, shortened: (§2)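 Balb/c T helper cells isolated by magnetic beads, cultured in RPMI with plate-bound anti-CD3 1μg/mL, anti-CD28 2μg/mL and IL-2. Th1 skewed with rIL-12 5ng/mL and anti-IL-4 10 μg/mL (IFNγ line); Th2 with rIL-4 10 ng/mL and anti-IFNγ 10 μg/mL (IL-4 line). Day-7 cells at 1 × 10^6 cells/mL restimulated with plate-bound anti-CD3 (1μg/mL) for 24 h with compound or DMSO. Supernatant cytokine measured by ELISA; at least three experiments.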

Th2 cells = experiment: Th2 cell IL-4 production by ELISA; type: cell-based, mice; conditions: 100μM
Procedure, shortened: as §2

[3] = tested on: IL-4 promoter (−760 to +68) in Jurkat cells; experiment: IL-4 promoter luciferase reporter in Jurkat cells; type: cell-based, human; conditions: 18hrs pretreatment then 6hr PMA/Ionomycin, 100μM (Adox 20μM)
Procedure, shortened: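 Jurkat cells in RPMI, electroporated (280V, 975μF) with IL-4 promoter luciferase reporter (3μg) plus thymidine kinase-driven Renilla luciferase (10ng) as internal control. Compounds in DMSO, vehicle control DMSO; 18 h pretreatment, then 6 h stimulation with 50 ng/mL PMA plus ionomycin. Dual luciferase read-out, firefly normalised to Renilla. At least three independent experiments.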

PRMT1/NIP45 interaction = experiment: HA-PRMT1/FLAG-NIP45 coimmunoprecipitation in 293T cells; type: cell-based; conditions: 293T cells transfected with HA-PRMT1 and FLAG-NIP45; 100μM (Adox 20μM)
Procedure, shortened: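 293T cells were co-transfected (Fugene HD) with HA-PRMT1 and FLAG-NIP45 vectors, then treated with DMSO, test compound (100μM) or Adox (20μM). Lysates in 100 mM NaCl, 50 mM TRIS pH 7.5, 0.1% TX-100 buffer were immunoprecipitated with anti-HA agarose and blotted for FLAG, then reprobed for HA. FLAG/HA association was quantified versus DMSO; three experiments.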

recombinant hPRMT1 = conditions: read-out: PRMT1 IC50; reported value using recombinant hPRMT1 and GST-Npl3 as substrate; cited from earlier work
[4] = tested on: H3R17 methylation in 293T cells; experiment: Cellular H3R17 methylation immunoblot in 293T cells; type: cell-based; conditions: 293T cells over treatment period (data not shown)
Procedure, shortened: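 293T cells grown in DMEM were treated for 24 hrs with DMSO vehicle, test compound (100μM or 300μM) or Adox (20μM). Histone extracts were immunoblotted with anti-histone 3 dimethylarginine 17 antibody. Methylation was quantified relative to vehicle-treated samples. Toxicity was followed over the treatment period. Three independent experiments.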

[5] = Viability of T helper cells; type: cell-based; conditions: Balb/c, mouse, primary T helper cells
T helper cells [6] = experiment: Viability of T helper cells; type: cell-based; conditions: T helper cells, 100 μM
T helper cells [7] = experiment: T helper cell proliferation; type: cell-based, mice; conditions: anti-CD3 stimulated T helper cells, MTS assay
PRMT1 [8] = target: PRMT1 (Rattus norvegicus, UniProt Q63009); experiment: UV crosslinking of [3H]SAM to GST-PRMT1; type: binding; conditions: 100μM inhibitor, 20μM [3H]SAM
Chain of PRMT1 (Rattus norvegicus, UniProt Q63009) (Q63009 whole entry): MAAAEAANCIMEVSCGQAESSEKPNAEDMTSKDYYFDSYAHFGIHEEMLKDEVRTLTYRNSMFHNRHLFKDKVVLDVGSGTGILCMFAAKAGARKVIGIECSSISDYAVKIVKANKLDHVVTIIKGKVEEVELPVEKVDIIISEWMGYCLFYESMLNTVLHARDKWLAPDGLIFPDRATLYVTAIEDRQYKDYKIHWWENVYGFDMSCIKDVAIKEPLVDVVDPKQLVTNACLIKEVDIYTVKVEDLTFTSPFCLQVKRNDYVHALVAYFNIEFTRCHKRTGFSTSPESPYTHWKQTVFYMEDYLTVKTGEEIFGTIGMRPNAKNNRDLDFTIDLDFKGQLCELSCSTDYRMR

Chain of PRMT8 (Q9NR22 whole entry, species assumed): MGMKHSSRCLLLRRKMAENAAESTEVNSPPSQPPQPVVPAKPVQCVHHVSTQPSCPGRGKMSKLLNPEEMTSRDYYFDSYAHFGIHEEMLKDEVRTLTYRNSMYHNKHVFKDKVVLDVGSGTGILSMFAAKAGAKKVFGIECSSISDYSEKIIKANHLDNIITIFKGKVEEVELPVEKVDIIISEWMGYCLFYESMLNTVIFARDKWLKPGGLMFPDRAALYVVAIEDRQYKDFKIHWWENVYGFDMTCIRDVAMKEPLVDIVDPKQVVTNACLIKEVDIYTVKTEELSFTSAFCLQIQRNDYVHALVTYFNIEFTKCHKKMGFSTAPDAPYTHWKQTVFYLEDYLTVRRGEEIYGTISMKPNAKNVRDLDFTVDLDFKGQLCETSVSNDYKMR
Chain of PRMT6 (Q96LA8 whole entry, species assumed): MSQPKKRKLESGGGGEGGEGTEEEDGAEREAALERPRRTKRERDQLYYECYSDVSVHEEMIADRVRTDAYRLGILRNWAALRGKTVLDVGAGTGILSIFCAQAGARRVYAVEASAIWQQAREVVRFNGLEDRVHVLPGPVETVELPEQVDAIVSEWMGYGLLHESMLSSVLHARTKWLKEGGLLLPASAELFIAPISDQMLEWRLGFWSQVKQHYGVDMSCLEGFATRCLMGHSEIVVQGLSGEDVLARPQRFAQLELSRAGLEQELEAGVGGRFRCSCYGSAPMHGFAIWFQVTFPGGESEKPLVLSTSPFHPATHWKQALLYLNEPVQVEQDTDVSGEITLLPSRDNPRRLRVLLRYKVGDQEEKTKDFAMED
Chain of PRMT5 (O14744 whole entry): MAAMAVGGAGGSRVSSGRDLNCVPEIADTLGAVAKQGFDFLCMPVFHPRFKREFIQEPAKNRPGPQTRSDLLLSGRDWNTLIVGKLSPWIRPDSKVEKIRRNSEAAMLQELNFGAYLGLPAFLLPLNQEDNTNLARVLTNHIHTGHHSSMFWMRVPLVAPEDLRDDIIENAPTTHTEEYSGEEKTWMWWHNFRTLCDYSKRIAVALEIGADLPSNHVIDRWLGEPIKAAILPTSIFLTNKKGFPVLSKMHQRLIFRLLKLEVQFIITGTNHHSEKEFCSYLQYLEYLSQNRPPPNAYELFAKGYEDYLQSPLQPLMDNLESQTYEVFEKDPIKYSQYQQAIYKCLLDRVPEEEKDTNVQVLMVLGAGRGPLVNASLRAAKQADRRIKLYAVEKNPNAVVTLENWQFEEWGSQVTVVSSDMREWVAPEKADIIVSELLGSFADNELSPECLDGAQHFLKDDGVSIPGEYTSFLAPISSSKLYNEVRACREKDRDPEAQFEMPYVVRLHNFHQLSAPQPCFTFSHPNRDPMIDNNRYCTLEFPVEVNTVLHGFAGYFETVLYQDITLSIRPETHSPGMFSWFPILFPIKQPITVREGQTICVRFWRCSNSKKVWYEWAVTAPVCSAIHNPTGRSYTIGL
Chain of PRMT5 (Q9BQA1 whole entry partner): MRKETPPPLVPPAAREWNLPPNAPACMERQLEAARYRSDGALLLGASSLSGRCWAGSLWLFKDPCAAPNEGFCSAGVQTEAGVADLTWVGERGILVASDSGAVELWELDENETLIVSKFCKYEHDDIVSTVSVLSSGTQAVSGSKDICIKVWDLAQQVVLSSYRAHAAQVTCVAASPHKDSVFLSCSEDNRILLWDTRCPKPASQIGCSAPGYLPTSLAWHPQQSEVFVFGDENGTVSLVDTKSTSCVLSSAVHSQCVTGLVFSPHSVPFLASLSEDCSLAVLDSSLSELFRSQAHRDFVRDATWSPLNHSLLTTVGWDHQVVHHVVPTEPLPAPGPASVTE

- IC50 [1]: 170 ± 10.7 µM
- inhibition of GST-GAR methylation by PRMT6 (PRMT6): less effective
- inhibition of GST-GAR methylation by PRMT8 (PRMT8): less effective
- inhibition of PRMT5 activity (PRMT5): ineffective
SMILES: O=C(Nc1ccc2c(O)cc(S(=O)(=O)O)cc2c1)Nc1ccc2c(O)cc(S(=O)(=O)O)cc2c1 [AMI-1]
- effect on HA-PRMT1/FLAG-PRMT1 interaction (oligomerization) (PRMT1 [2]): did not interfere with the interaction
- reduction of Th1 IFNγ production (Th1 cells; anti-CD3 stimulated Th1 cells, ELISA): less than 40%
- reduction of Th2 IL-4 levels (Th2 cells; anti-CD3 stimulated Th2 cells, ELISA): less than 40%
- effect on IL-4 promoter reporter activity [3]: decreased promoter activity
- effect on PRMT1/NIP45 association (PRMT1/NIP45 interaction): interfered with the NIP45 and PRMT1 interaction
- IC50 (recombinant hPRMT1): 8.8 µM

SMILES: Nc1ncnc2c1ncn2C(C=O)OC(C=O)CO (centres unmarked) [Adox, adenosine dialdehyde]
- cellular toxicity [4]: no cellular toxicity
- effect on IL-4 promoter reporter activity [3]: greatly diminished
- effect on PRMT1/NIP45 association (PRMT1/NIP45 interaction): reduced the association

SMILES: CSC[C@H]1O[C@@H](n2cnc3c(N)ncnc32)[C@H](O)[C@@H]1O [MTA, methylthioadenosine]
- effect on IFNγ production (Th1 cells; Th1 cells): diminished
- effect on IL-4 production (Th2 cells; Th2 cells): diminished
- viability at 100 µM [5]: 90.9%
- % apoptotic (T helper cells [6]): 4.9%
- % necrotic (T helper cells [6]): 4.2%
- effect on T helper cell proliferation (T helper cells [7]): inhibited T cell proliferation

- competition for SAM binding to PRMT1 (PRMT1 [8]): competitive with SAM for binding
SMILES: Nc1ncnc2c1ncn2[C@@H]1O[C@H](C[C@@H](N)CC[C@H](N)C(=O)O)[C@@H](O)[C@H]1O [sinefungin]
